According to ChEMBL document CHEMBL5236619, “Design and Optimization of 1H-1,2,3-Triazole-4-carboxamides as Novel, Potent, and Selective Inverse Agonists and Antagonists of PXR” (J Med Chem, 2022):
Activity calls are given as the source filed them. No cut-off for these calls is given here.

Assays:
[1] = molecular target: T1, Nuclear receptor subfamily 1 group I member 2 (Mus musculus, UniProt O54915); test: Effect on mouse PXR activity by luciferase reporter assay
T1 sequence (O54915 whole entry): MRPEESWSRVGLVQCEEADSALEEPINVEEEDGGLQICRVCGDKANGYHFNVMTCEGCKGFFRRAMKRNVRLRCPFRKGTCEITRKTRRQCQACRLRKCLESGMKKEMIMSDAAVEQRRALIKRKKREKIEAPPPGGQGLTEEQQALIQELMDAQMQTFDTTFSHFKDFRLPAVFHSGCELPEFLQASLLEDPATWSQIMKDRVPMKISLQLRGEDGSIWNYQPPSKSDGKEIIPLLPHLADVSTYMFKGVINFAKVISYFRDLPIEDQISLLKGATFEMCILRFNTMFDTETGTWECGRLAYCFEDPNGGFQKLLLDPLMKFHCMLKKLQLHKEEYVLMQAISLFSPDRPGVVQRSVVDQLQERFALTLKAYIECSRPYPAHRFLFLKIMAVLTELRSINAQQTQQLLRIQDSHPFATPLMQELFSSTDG
Procedure, shortened: (§1)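 Run in agonistic mode (compound alone) or antagonistic mode (compound plus an agonist). Each concentration tested in quadruplicate, at least three times. % activation or % inhibition plotted against concentration, with EC50 or IC50 derived from a sigmoidal dose–response fit.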

[2] = molecular target: T2, Vitamin D3 receptor (Homo sapiens) (UniProt P11473); test: Effect on VDR activity in GeneBLAzer VDR-UAS-bla HEK 293T cells by fluorescence based analysis; type: cell-based; procedure, shortened: as §1
T2 sequence (whole entry): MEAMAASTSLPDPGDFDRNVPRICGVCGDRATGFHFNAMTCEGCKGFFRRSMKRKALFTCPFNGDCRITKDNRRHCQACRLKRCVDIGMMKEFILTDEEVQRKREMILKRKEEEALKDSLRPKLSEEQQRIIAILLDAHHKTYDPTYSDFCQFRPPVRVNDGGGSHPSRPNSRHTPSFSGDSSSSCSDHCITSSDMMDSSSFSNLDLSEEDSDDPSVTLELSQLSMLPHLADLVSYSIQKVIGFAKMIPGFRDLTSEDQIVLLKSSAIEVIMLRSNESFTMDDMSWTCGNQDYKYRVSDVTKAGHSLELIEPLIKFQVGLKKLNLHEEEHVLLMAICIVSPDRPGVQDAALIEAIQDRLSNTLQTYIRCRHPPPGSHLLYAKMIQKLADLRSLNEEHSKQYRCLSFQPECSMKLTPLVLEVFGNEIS

[3] = test system: HepG2; test: Cytotoxicity against human HepG2 cells assessed as reduction in cell viability measured after 24 to 72 hrs by celltiter-glo luminescent cell viability assay; type: toxicity, cell-based; settings: time 24-72 hrs
Procedure, shortened: (§2)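 Cells seeded at 2,500 per well for 1-day or 5,000 per well for 3-day exposure. Viability read by CellTiter-Glo luminescence. Staurosporine (56 μM) set as 100% cytotoxicity. Each concentration run in quadruplicate, at least three times. % cytotoxicity plotted and fitted to a sigmoidal dose–response curve. Means and SDs from three independent experiments.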

[4] = molecular target: T3, Bile acid receptor (Homo sapiens) (UniProt Q96RI1); test: Effect on FXR activity in GeneBLAzer FXR-UAS-bla HEK 293T cells by fluorescence based analysis; type: cell-based; procedure, shortened: as §1
T3 sequence (whole entry): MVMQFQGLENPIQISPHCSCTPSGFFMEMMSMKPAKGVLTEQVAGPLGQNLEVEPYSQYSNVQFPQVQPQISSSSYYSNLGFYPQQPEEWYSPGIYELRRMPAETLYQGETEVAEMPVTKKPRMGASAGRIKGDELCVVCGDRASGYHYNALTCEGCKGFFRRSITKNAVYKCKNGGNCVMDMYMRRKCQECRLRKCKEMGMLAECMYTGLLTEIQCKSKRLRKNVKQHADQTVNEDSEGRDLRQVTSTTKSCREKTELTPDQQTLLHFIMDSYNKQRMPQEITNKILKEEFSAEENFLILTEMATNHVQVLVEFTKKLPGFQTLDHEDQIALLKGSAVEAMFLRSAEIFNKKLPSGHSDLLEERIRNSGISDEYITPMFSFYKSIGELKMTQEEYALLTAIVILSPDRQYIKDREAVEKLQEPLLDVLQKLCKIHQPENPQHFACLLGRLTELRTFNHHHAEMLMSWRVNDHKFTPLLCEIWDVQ

[5] = molecular target: T4, PXR (NR1I2) (Homo sapiens, UniProt O75469); test: Inverse agonist activity at human PXR in human HepG2 cells co-expressing luciferase gene under control of CYP3A4 promoter assessed as inhibition in receptor basal activity at 10 uM incubated for 24 hrs by luminescence based analysis relative to control; type: cell-based
T4 sequence (O75469 whole entry): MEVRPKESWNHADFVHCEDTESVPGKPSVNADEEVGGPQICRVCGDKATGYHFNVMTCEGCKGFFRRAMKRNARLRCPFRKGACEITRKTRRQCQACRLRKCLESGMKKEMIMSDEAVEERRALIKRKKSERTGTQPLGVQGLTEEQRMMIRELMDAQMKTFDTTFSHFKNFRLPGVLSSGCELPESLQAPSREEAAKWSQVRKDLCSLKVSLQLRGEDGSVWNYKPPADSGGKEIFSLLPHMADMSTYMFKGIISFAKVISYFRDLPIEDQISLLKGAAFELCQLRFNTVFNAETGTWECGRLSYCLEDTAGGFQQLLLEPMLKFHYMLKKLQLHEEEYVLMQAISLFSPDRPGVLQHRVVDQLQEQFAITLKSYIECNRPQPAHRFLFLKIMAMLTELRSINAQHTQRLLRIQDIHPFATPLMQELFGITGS

[6] = Cytotoxicity against […] Hepa1-6 cells assessed as reduction in cell viability measured after 24 to 72 hrs by celltiter-glo luminescent cell viability assay; type: toxicity, cell-based; settings: time 24-72 hrs; procedure, shortened: as §2
[7] = test system: HEK-293T; test: Cytotoxicity against HEK293T cells assessed as reduction in cell viability measured after 24 to 72 hrs by celltiter-glo luminescent cell viability assay; type: toxicity, cell-based; settings: human, time 24-72 hrs; procedure, shortened: as §2
[8] = molecular target: T5, Oxysterols receptor LXR-alpha (Homo sapiens) (UniProt Q13133); test: Effect on LXRalpha activity in GeneBLAzer LXRalpha-UAS-bla HEK 293T cells by fluorescence based analysis; type: cell-based; procedure, shortened: as §1
T5 sequence (whole entry): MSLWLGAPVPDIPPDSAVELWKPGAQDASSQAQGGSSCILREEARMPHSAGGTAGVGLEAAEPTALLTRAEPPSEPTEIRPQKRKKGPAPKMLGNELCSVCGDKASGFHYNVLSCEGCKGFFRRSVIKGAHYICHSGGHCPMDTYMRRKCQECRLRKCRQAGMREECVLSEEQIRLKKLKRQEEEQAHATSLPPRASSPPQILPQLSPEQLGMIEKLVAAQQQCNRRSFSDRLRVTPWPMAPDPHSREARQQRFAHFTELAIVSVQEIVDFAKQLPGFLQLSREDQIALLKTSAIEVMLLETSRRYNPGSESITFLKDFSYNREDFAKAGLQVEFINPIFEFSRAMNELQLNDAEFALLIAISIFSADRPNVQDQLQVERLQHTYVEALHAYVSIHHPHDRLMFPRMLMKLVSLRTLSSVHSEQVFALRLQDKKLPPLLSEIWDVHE

[9] = test system: HepaRG; test: Cytotoxicity against human HepaRG cells assessed as reduction in cell viability measured after 24 to 72 hrs by celltiter-glo luminescent cell viability assay; type: toxicity, cell-based; settings: time 24-72 hrs; procedure, shortened: as §2
[10] = test system: HepG2; test: Effect on CAR activity in human HepG2 cells co-expressing luciferase gene under control of CYP3A4 promoter by luciferase reporter assay; type: cell-based
[11] = molecular target: T6, Nuclear receptor subfamily 1 group I member 2 (Homo sapiens, UniProt O75469); test: Agonist activity at human PXR in human HepG2 cells co-expressing luciferase gene under control of CYP3A4 promoter assessed as transcriptional activation at 30 uM incubated for 24 hrs by luminescence based analysis; type: cell-based; settings: hepg2, 24 h
T6 sequence (O75469 whole entry): T4 sequence (O75469 whole entry)

[12] = molecular target: T7, PXR (NR1I2) ligand binding domain (Homo sapiens, UniProt O75469); test: Inhibition of BODIPY FL vindoline binding to recombinant human GST-tagged PXR LBD (111 to 434 residues) expressed in baculovirus infected insect cells at 10 uM incubated for 1 mins under shaking condition followed by 60 mins under dark condition by TR-FRET assay relative to control; settings: probe BODIPY FL vindoline, time 61 min
T7 sequence (O75469 whole entry): T4 sequence (O75469 whole entry)

For `CCC[C@H](C)Oc1ccc(C(C)(C)C)cc1NC(=O)c1nnn(-c2cc(OC)ccc2OC)c1C`, the Activity [1] was “Not Active”, the Activity [2] was “inactive” and the Activity [3] was “Non-Toxic”. For the same molecule, the Activity [4] was “inactive”, the inhibition at 24 h, 10 µM [5] was 125% and the Activity [6] was “Non-Toxic”. The Activity [7] was “Non-Toxic”, the Activity [8] was “inactive” and the Activity [9] was “Non-Toxic”. For the same molecule, the Activity [10] was “inactive”, the Activity [11] was “Not Active” and the inhibition at 1.017 h, 10 µM [12] was 87%.
